# Compound activity from PubChem BioAssay.
# HSF1 inh = HSF1 inhibition. activity change, negative = inhibition, % at 7.5 µM (by protocol). 300,000 compounds, 0.77% hits. NIH3T3-HGL HSE-luciferase, MG132-induced, luminescence 8 h; stronger effect = lower value;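 active = more than half of replicate wells show activity change below -50%, luminescence cut by over half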;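 note: luciferase reports HSF-1 transcriptional activity via heat shock element; 0% = median of DMSO wells and -100% = zero luminescence signal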
# T cruzi repl = T. cruzi replication inhibition; T. cruzi beta-gal in NIH3T3, luminescence, 90 h; inhibition, % (concentration not given with the values); 300,000 compounds, 1.4% hits; AID 1885;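 active = mean inhibition across valid replicates above about 55%, limit read from the data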;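 note: signal also drops with host cell toxicity which is not excluded here; 0% = plate median of DMSO wells and 100% = zero luminescence signal; higher percent means less beta-gal luminescence so fewer parasites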
#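 assay system = mouse NIH/3T3 fibroblasts infected with β-gal-expressing T. cruzi Tulahuen C4 | input = 5,000 NIH/3T3 host cells per well | buffer or medium = DMEM plus 2% FBS | timing = 3 h host attachment, then at least 90 h co-culture | measured by = GalScreen luminescence, 60 min | evaluation = luminescence reflecting intracellular parasite burden, expressed as percent inhibition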
# HSF1 activator = increases HSF-1 driven luciferase reporter signal. NIH3T3-HGL HSF-1 luciferase reporter, MG132, 8 h; 100% = twice DMSO control signal. activation, % at 9 µM. 300,000 compounds, 1.7% hits;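 active = mean replicate activation of at least 50% with a set share of replicates each reaching 50%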;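 note: 0% = median of the neutral control wells and 100% = twice that signal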
# Jurkat NFkB inh = inhibitors of the PMA/ionomycin-induced NF-kB reporter in Jurkat cells. AID 435003. 330,000 compounds, 0.53% hits. PMA/ionomycin-induced NF-kB luciferase reporter, luminescence. inhibition, % at 4 µM; in the data active = inhibition above about 50%
# 697 NFkB inh = inhibitors of the PMA/ionomycin-induced NF-kB reporter in 697 B cells. 697 B-cell NF-kB luciferase reporter, 16 h. inhibition, % at 4 µM. 330,000 compounds, 0.33% hits; in the data active = inhibition above about 35%
# GPR7 antag = blocks human GPR7 receptor signaling | P48145 | GPR7-expressing cells, fluorescence antagonist assay | 290,000 compounds, 1.1% hits | inhibition, % at 4.4 µM; in the data active = inhibition above about 16%, passing the limit was not always enough;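 note: cells stimulated with the agonist NPW; 0% = agonist with vehicle and 100% = vehicle without agonist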
# Target sequence (P48145 whole entry, looked up): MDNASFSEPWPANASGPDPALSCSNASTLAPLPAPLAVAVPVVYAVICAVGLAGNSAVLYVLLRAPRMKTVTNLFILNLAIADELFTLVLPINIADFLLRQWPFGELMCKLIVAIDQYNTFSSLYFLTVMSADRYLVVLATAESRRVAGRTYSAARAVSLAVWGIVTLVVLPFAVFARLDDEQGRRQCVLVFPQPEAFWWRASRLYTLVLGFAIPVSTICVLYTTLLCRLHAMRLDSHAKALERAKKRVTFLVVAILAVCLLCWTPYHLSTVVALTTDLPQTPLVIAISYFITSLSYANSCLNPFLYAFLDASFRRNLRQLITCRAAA
# Active calls of the source: *; / = no result given. Rows were chosen to be rich in hits. Some 4.8% of all compounds tested hit in one or more screens of this group.
SMILES,HSF1 inh,T cruzi repl,HSF1 activator,Jurkat NFkB inh,697 NFkB inh,GPR7 antag
CCN(CC)S(=O)(=O)c1cccc(-c2nnc(SCCCC(=O)c3ccccc3)o2)c1,-1.7,65.7*,1.0,7.0,-18.8,2.2
Cc1ccc(C)c(S(=O)(=O)N2CCN(C(=O)CCCc3c[nH]c4ccccc34)CC2)c1,-3.8,63.5*,2.6,16.0,-20.2,/
NNc1nc2c(-c3ccc(Cl)cc3)nnn2c2ccccc12,43.1,-0.2,72.6*,-133.2,-131.2,-5.5
Cc1ccc(S(=O)(=O)Nc2ccc(Cl)cc2)cc1NC(=O)c1cc2c(s1)CCCC2,16.6,74.9*,25.8,6.3,-0.7,-14.5
C=CCn1c(C)cc(C(=O)COC(=O)[C@@H](NC(=O)c2ccccc2Cl)C(C)C)c1C,-60.5*,-7.6,-65.7,-25.2,-45.2,-8.9
C=CCOCCN(CCOCC=C)C1=NS(=O)(=O)c2ccccc21,-91.8*,0.3,-93.7,-14.4,-2.3,-6.4
C/C(CCc1oc2ccccc2c1-c1ccc(C)o1)=N/O,/,/,/,2.3,0.8,0.7
COc1ccccc1NC(=O)N(Cc1ccco1)Cc1cc2ccc(C)c(C)c2[nH]c1=O,79.1,7.2,107.5*,46.7,-68.9,-6.5
COc1cccc(-n2nc(C#N)c(Cl)cc2=O)c1,155.3,33.0,224.6*,13.3,12.1,41.3*
CC1CCc2nc(NC(=O)Nc3ccc4c(c3)OCO4)sc2C1 (stereo not given),13.9,10.6,23.3,-90.0,-44.4,-7.7
COc1ccc(OCCSc2nc3ccccc3n2CC(=O)O)cc1,-10.3,-1.6,7.0,13.9,12.6,0.1
COc1ccc(-c2ccc([C@H]3[C@@H]4C=CCC[C@@]4(C)C(=O)N3Cc3ccccc3)c(F)c2)cc1OC,0.0,67.3*,-2.1,6.8,2.1,/
Cc1ccc2c(c1)sc1ncc(NC(=O)c3ccc(F)cc3)c(=O)n12,4.5,-9.4,36.2,10.5,18.3,-13.1
CCc1cc2c(SC(C)C(=O)NC3CCCC3)ncnc2s1 (stereo not given),/,/,/,1.8,-9.5,/
CC1Cc2ccccc2N1C(=O)C12CCC(C)(C(=O)C1)C2(C)C (stereo not given),-63.4*,13.9,-71.0,-5.9,-5.1,-3.6
O=C(NCCN1CCN(c2ccccc2)CC1)Nc1cccc(Cl)c1,-4.9,-31.7,-18.0,-14.1,-48.2,6.8
CCOC(=O)C1CCCN(Cc2ccc(OC)cc2OC)C1 (stereo not given),-1.0,44.8,21.1,-3.6,3.1,11.6
CCC(C)[C@H](NC(=O)NCc1ccccc1)C(=O)O (stereo not given in full),-6.3,-7.9,3.9,5.1,9.7,2.9
CN1CCC(Oc2ccc(Sc3ccccc3)cc2)CC1,14.2,46.2,41.9,-82.1,-60.7,16.9
C[C@@H]1C[C@H]2[C@@H]3CCC4=CC(=O)C=C[C@]4(C)[C@@]3(F)[C@@H](O)C[C@]2(C)[C@@]1(O)C(=O)CO,-52.6*,-7.1,-60.6,6.0,4.1,/
C/C(Cn1nnc([N+](=O)[O-])n1)=N\NC(=O)c1ccc(C)cc1,6.8,48.7,29.1,/,/,2.2
COc1cc2c(-c3ccccc3)c(C)oc2cc1/C=N/NC(N)=S,-4.9,89.3*,-10.0,4.1,-114.9,/
COC(=O)c1ccc(CSc2nnc(N)s2)cc1,1.0,4.8,14.2,-24.1,-26.5,19.4*
O=[N+]([O-])c1cc(-c2nc3nc4ccccc4nc3n2CCc2ccccc2)cc([N+](=O)[O-])c1,-0.9,55.5*,-2.3,-4.9,-55.6,-2.6
C=CCc1ccc(OCC(O)COCC)c(OC)c1 (stereo not given),13.6,-0.6,26.2,-44.8,-29.7,-12.3
SMILES,HSF1 inh,T cruzi repl,HSF1 activator,Jurkat NFkB inh,697 NFkB inh,GPR7 antag
COc1ccc(-c2cc(C(=O)N3CCN(c4ccccc4F)CC3)c3ccccc3n2)c(OC)c1,0.5,34.3,-5.4,7.6,1.9,-3.0
Cc1nc(NC(=O)c2ccco2)sc1-c1csc(Nc2ccc(Cl)cc2Cl)n1,2.5,59.1*,9.8,1.1,-15.4,-8.2
CCn1cc(S(=O)(=O)N2CCN(Cc3ccc(F)cc3)CC2)cn1,3.2,0.9,4.1,-0.4,12.5,9.5
Cc1cc(NC(=S)N(Cc2ccc(Br)cc2)Cc2ccc(C(=O)O)cc2)ccc1Cl,49.0,14.4,58.2*,5.1,11.2,-9.7
C/C(Cl)=C\Cn1c(O)c(N=NC(N)=S)c2ccccc21,-4.3,60.5*,-4.2,8.5,11.1,-6.8
O=C(NCc1ccccc1F)C1CCCN1C(=O)Nc1ccccc1 (stereo not given),-7.9,-3.2,1.3,-8.1,-11.4,-6.5
Cn1c(C(=O)OC(C(=O)NC2CCCC2)c2cccnc2)cc2sccc21 (stereo not given),3.0,65.0*,0.0,-18.7,-7.2,3.7
CCOC(=O)C1CCCN(C(=O)c2sc3nc(C)nc(N(CC)CC)c3c2C)C1 (stereo not given),26.0,-10.6,56.9*,6.2,4.7,0.0
COc1cc(OC)c(N(C)S(=O)(=O)c2cccc(C(=O)Nc3nnc(C4CC4)s3)c2)cc1Cl,73.3,16.8,130.9*,-1.0,-10.3,1.6
CCN(C(=O)COC(=O)CNC(=O)c1ccc(Cl)cc1Cl)c1c(N)n(Cc2ccccc2)c(=O)[nH]c1=O,/,/,/,10.7,-14.3,/
CC(C)Cc1nnc(NC(=O)C2CC(=O)N(c3ccc4c(c3)OCCO4)C2)s1 (stereo not given),/,/,/,-13.9,-32.9,/
CC(=Nc1ccccc1)C1=C(O)CCCC1=O,9.5,-13.0,62.7*,-4.5,1.4,-6.9
CC(C)C(=O)Nc1nnc(CCN2CCOCC2)s1,-4.9,-16.9,5.1,2.4,-12.3,-4.9
COC(=O)C1(C)NC(c2ccc(O)cc2)C2C(=O)N(c3ccccc3)C(=O)C21 (stereo not given),8.5,-14.7,29.6,8.0,6.7,4.1
CN(C(=O)COC(=O)c1ccc2ccccc2n1)C1CCS(=O)(=O)C1 (stereo not given),-8.9,-2.2,2.1,-4.5,-7.6,-13.6
Cc1cc(NC(=S)NC(=O)/C=C/c2ccc(S(=O)(=O)N3CCOCC3)cc2)ccc1Br,84.7,-8.6,100.4*,1.2,9.6,-2.8
O=C1C=C(NCc2ccc(Cl)cc2Cl)C2(CCCCC2)O1,13.3,0.0,31.6,-1.9,19.6,20.8*
CC(=O)N1c2ccc(S(=O)(=O)N3CCC(C(=O)NC4CCCCC4)CC3)cc2CC1C (stereo not given),-0.4,12.8,-2.1,4.9,-9.6,5.2
Cc1ccc2sc(N(CCCN(C)C)C(=O)c3ccc(S(=O)(=O)N(C)Cc4ccccc4)cc3)nc2c1C,21.8,59.8*,31.0,-0.5,-18.4,/
COC(=O)[C@@]12CCCCN1[C@H](c1ccc(-c3cccc(Cl)c3)c(OC)c1)[C@@H]1C(=O)N(C)C(=O)[C@@H]12,-4.3,56.5*,9.6,-32.0,-20.8,/
COc1ccc(-c2noc(N3CCC(C(=O)Nc4ccc(F)cc4)CC3)n2)cc1,15.8,-4.0,45.1,17.6,31.0,-6.2
